Laboratory results taken from ChEMBL document CHEMBL2417378, “Ligand-protein interactions of selective casein kinase 1δ inhibitors” (J Med Chem, 2013).

Experiments:
[1] = molecular target: Rho-associated protein kinase 2 (Homo sapiens) (UniProt O75116); experiment: Inhibition of ROCK2 (unknown origin) at 1 uM
JNK2/JNK3 (Homo sapiens) = JNK2/JNK3 (Homo sapiens) (UniProt P53779+P45984); experiment: Inhibition of JNK 2/3 (unknown origin) at 1 uM; type: protein assay
[2] = molecular target: Mitogen-activated protein kinase 14 (Homo sapiens) (UniProt Q16539); experiment: Inhibition of MAPK14 (unknown origin) at 1 uM
[3] = molecular target: Tyrosine-protein kinase Lyn (Homo sapiens) (UniProt P07948); experiment: Inhibition of LYN (unknown origin) at 1 uM
[4] = molecular target: Epidermal growth factor receptor (Homo sapiens) (UniProt P00533); experiment: Inhibition of EGFR (unknown origin) at 1 uM
[5] = molecular target: Tyrosine-protein kinase ABL1 (Homo sapiens) (UniProt P00519); experiment: Inhibition of ABL (unknown origin) at 1 uM
[6] = molecular target: Mitogen-activated protein kinase kinase kinase kinase 4 (Homo sapiens) (UniProt O95819); experiment: Inhibition of MAP4K4 (unknown origin) at 1 uM
MAP kinase p38 [7] = molecular target: T1, MAP kinase p38 (Homo sapiens, UniProt O15264+Q15759+Q16539+P53778); experiment: Inhibition of p38 (unknown origin) at 1 uM; type: protein assay
MAP kinase p38 [8] = molecular target: T1, MAP kinase p38; experiment: Inhibition of p38 (unknown origin); type: protein assay
Outline: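 p38 IC50 determined by outside SelectScreen profiling service, ATP at Km.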

[9] = molecular target: T2, Casein kinase I isoform delta (Homo sapiens, UniProt P48730); experiment: Inhibition of human CK1 delta transfected in african green monkey cos7 cells after overnight incubation by whole cell assay; type: cell-based, COS-7
Outline: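 COS-7 cells in DMEM with 10% FBS were co-transfected by lipofection with mPER3-GFP and human CK1δ plasmids (1:11), then plated. Compounds, diluted in Opti-MEM, were tested at 11 concentrations overnight at 37 °C. Cells were fixed in 4% paraformaldehyde and Hoechst-stained, and nuclear translocation of mPER3-GFP was imaged on ArrayScan.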

[10] = molecular target: Casein kinase I isoform epsilon (Homo sapiens, UniProt P49674); experiment: Inhibition of CK1 epsilon (unknown origin) using PLSRTLpSVASLPGL as substrate after 85 mins by microplate reader analysis
[11] = molecular target: T2, Casein kinase I isoform delta; experiment: Inhibition of CK1 delta (unknown origin) using PLSRTLpSVASLPGL as substrate after 60 mins by microplate reader analysis
[12] = molecular target: T3, Voltage-gated inwardly rectifying potassium channel KCNH2 (Homo sapiens, UniProt Q12809); experiment: Displacement of [3H]dofetilide from human ERG channel
Plasma [13] = experiment: fCmax in C57Bl/6J mouse plasma at 56 mg/kg, sc by LC/MS analysis; type: ADME, organism-based; design: dose 56 mg/kg, route subcutaneous; details: in vivo
Outline: (§1)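 Male C57BL/6J mice got a single subcutaneous dose. Plasma and whole brain were taken at 0.5–24 h (n = 4 per time). Brain was homogenized in 60% isopropanol and samples quantified by LC-MS after protein precipitation. Free fraction came from 6 h equilibrium dialysis at 37 °C of plasma or brain homogenate spiked with 1 μM compound.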

Brain [14] = experiment: fCmax in C57Bl/6J mouse brain at 56 mg/kg, sc by LC/MS analysis; type: ADME, organism-based; design: dose 56 mg/kg, route subcutaneous; details: in vivo; outline: as §1
[15] = molecular target: T3, Voltage-gated inwardly rectifying potassium channel KCNH2; experiment: Inhibition of human ERG channel by electrophysiological method
hERG (KCNH2) [16] = molecular target: hERG (KCNH2) (Homo sapiens, UniProt Q12809); experiment: Displacement of [3H]dofetilide from human ERG channel at 10 uM; details: probe [3H]dofetilide
[17] = molecular target: Tyrosine-protein kinase Lck (Homo sapiens) (UniProt P06239); experiment: Inhibition of LCK (unknown origin) at 1 uM
[18] = molecular target: Casein kinase I isoform alpha (Homo sapiens) (UniProt P48729); experiment: Inhibition of CK1 alpha (unknown origin) at 1 uM
Homo sapiens = species on record: Homo sapiens; experiment: Inhibition of PKA alpha (unknown origin) at 1 uM
Plasma [19] = experiment: fCmax in C57Bl/6J mouse plasma at 32 mg/kg, sc by LC/MS analysis; type: ADME, organism-based; design: dose 32 mg/kg, route subcutaneous; details: in vivo; outline: as §1
Brain [20] = experiment: fCmax in C57Bl/6J mouse brain at 32 mg/kg, sc by LC/MS analysis; type: ADME, organism-based; design: dose 32 mg/kg, route subcutaneous; details: in vivo; outline: as §1
hERG (KCNH2) [21] = experiment: Therapeutic index, ratio of EC50 for human ERG channel to fCmax in mouse plasma; type: cell-free; details: read-out: TI
[22] = Ratio of fCmax in brain to plasma of C57Bl/6J mouse; type: ADME, cell-free
Outline: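 Male C57BL/6J mice given a single subcutaneous dose (56 mg/kg unless noted). Plasma and whole brain were taken under isoflurane at 0.5, 1, 2, 4, 8 and 24 h (n = 4 per time point). Brain was homogenised in 4 volumes of 60% isopropanol, and samples were quantified by LC-MS after protein precipitation. Free fractions came from equilibrium dialysis of 1 μM-spiked plasma or brain homogenate (6 h, 37 °C, n = 6).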

Mus musculus = experiment: In vivo inhibition of CK1 delta in C57Bl/6J mouse circardian rhythm model assessed as delay in phase shift at 56 mg/kg, sc after 3 days; type: functional; details: route subcutaneous
Outline: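 Mice received 56 mg/kg subcutaneously for 3 days. Phase shift was taken as the start of the active period after dosing minus before dosing.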

T3 sequence (Q12809 whole entry): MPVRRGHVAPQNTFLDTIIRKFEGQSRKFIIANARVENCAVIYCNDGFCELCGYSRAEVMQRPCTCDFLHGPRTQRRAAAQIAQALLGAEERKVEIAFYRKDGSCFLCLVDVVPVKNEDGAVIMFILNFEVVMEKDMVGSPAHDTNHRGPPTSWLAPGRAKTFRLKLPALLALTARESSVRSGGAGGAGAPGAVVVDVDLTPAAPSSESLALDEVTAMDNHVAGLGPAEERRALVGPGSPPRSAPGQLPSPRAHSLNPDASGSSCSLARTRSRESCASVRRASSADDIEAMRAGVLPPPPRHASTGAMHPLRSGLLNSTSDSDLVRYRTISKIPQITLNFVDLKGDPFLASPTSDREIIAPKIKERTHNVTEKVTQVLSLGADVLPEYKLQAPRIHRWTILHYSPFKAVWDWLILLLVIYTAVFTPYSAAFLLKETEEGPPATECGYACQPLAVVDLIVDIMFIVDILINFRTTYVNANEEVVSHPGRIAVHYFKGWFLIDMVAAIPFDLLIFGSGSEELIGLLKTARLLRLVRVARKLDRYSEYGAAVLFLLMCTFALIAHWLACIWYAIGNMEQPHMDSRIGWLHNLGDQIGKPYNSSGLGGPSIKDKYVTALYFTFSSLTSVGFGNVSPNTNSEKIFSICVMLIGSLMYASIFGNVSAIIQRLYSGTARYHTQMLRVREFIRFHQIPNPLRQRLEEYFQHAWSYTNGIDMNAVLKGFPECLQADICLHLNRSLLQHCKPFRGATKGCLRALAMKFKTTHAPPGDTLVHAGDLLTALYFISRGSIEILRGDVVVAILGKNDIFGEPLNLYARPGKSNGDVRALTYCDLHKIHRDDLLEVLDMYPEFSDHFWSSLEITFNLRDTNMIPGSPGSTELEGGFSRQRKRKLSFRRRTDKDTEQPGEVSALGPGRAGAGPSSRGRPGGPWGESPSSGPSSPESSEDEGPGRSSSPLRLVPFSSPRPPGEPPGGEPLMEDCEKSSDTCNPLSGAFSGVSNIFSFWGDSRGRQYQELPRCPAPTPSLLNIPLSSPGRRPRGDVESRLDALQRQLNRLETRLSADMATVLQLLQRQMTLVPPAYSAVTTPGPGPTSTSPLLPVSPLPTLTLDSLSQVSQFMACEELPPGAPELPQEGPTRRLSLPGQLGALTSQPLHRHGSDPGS
T2 sequence (P48730 whole entry, canonical isoform): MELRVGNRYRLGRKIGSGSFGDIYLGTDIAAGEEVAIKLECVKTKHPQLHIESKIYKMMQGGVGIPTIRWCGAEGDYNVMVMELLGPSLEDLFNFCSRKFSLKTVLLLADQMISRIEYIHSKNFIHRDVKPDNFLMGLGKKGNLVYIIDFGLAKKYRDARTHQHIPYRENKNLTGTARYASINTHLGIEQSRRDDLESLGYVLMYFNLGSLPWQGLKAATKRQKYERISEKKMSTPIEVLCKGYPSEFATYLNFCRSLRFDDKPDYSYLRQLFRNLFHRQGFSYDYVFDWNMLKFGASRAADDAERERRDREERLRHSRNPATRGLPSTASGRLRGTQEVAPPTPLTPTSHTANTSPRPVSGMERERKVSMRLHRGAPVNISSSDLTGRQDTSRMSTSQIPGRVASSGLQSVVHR
Chain of Casein kinase I isoform epsilon (P49674 whole entry, canonical isoform): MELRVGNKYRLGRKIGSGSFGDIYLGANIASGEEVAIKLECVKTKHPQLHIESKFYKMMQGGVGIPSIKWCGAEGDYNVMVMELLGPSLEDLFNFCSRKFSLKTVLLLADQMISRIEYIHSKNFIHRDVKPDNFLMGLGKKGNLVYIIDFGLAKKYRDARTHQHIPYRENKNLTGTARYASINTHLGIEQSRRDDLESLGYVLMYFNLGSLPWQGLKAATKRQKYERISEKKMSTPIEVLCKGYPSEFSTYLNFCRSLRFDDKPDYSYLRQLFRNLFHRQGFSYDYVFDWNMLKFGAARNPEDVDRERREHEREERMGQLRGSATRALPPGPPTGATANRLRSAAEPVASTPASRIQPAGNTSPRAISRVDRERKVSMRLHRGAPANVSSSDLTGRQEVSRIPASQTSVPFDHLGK
Chain of Mitogen-activated protein kinase kinase kinase kinase 4 (Homo sapiens) (O95819 2-1239 limits assumed): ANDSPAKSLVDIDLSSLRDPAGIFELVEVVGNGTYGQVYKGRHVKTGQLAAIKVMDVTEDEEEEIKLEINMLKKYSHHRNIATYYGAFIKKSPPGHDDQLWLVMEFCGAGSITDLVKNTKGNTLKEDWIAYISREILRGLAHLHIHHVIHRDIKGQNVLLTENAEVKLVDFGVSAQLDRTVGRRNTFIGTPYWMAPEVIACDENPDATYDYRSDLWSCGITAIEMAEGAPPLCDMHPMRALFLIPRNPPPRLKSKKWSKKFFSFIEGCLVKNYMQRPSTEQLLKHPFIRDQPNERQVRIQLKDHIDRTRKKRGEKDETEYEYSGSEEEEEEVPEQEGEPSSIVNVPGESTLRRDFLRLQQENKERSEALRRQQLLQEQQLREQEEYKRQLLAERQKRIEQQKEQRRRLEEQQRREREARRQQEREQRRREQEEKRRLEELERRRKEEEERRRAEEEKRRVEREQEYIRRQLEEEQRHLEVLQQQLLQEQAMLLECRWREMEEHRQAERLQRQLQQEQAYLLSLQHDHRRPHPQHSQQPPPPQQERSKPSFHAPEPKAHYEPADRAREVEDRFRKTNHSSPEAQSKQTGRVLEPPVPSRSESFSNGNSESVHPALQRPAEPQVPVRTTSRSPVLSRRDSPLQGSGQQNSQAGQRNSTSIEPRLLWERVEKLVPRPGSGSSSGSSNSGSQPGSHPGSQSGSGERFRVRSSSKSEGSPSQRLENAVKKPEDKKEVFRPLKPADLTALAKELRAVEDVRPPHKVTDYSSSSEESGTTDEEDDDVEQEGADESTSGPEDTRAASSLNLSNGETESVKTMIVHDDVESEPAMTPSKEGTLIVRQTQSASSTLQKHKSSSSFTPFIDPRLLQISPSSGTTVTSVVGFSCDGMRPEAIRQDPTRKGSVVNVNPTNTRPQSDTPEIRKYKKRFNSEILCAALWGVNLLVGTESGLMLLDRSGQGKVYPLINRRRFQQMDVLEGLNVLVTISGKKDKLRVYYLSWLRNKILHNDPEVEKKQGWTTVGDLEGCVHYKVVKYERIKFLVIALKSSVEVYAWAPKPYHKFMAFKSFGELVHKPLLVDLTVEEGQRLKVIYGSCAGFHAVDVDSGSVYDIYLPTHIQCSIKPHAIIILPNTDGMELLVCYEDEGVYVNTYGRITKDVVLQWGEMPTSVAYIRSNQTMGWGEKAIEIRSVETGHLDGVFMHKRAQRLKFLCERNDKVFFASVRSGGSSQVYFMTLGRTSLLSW
Chain of Epidermal growth factor receptor (Homo sapiens) (P00533 whole entry): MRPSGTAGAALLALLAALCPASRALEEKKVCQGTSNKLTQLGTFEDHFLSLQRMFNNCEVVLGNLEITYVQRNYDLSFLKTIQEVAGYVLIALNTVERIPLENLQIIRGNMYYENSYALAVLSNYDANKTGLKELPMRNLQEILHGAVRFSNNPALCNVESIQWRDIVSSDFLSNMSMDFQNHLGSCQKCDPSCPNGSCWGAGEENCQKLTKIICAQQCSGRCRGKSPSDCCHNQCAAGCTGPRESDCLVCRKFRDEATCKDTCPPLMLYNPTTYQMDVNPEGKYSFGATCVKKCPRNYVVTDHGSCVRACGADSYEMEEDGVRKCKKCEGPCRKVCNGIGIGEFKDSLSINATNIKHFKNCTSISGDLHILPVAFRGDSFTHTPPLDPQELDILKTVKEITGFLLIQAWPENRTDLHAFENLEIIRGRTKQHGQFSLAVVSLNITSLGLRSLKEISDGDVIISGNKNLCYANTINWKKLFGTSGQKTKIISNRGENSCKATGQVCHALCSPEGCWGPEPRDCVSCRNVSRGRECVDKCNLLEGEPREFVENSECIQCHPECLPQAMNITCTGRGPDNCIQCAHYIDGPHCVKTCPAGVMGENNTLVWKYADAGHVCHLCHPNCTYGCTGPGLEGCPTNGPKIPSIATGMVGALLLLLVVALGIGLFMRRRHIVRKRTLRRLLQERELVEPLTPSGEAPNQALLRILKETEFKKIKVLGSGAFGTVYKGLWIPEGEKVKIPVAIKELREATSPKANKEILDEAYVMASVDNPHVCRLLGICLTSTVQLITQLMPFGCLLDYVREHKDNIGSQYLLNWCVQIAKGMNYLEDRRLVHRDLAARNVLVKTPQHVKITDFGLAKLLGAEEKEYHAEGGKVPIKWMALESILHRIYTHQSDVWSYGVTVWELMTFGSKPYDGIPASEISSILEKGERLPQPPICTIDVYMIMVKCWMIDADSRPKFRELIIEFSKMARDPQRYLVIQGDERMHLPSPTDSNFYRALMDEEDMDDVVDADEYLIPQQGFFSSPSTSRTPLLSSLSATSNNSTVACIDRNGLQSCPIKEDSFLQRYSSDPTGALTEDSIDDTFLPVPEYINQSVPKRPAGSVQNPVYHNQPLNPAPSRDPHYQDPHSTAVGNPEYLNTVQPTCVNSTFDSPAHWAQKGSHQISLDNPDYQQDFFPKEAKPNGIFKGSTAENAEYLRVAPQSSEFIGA
Chain of Mitogen-activated protein kinase 14 (Homo sapiens) (Q16539 whole entry): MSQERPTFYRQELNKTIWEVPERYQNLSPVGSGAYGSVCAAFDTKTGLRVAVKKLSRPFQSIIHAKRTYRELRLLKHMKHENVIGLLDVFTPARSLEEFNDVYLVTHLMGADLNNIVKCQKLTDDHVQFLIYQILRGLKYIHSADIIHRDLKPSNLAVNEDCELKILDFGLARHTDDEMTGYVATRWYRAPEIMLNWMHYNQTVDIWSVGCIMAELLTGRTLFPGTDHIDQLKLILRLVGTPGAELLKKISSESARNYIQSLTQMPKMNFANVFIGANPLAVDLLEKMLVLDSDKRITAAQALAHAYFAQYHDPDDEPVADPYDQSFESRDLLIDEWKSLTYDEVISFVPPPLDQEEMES

Row | SMILES | inhibition [4] [%] | inhibition [6] [%] | inhibition (MAP kinase p38 [7]) [%] | IC50 (MAP kinase p38 [8]) [nM] | IC50 [9] [nM] | IC50 [10] [nM] | IC50 [11] [nM] | IC50 [12] [nM] | fCmax (Plasma [13]) [µM] | fCmax (Brain [14]) [µM] | IC50 [15] [nM] | other results
1 | Cn1cc(-c2ccncc2)c(-c2ccc(F)cc2)n1 | 80 | 66 | 85 | 126 | 545 | 305 | 48.1 |  |  |  |  | inhibition [1]: 52%; inhibition (JNK2/JNK3 (Homo sapiens)): 48%; inhibition [2]: 55%; inhibition [3]: 70.5%; inhibition [5]: 61%
2 | Cn1cc(-c2ccnc(C3COCCN3)c2)c(-c2ccc(F)cc2)n1 (single isomer, unassigned; (-)) |  |  |  | > 1000 | 90 | 28.2 | 5.3 | 25900 | 1.95 | 3.7 | 4430 | 
3 | Cn1cc(-c2ccnc(CO)c2)c(-c2ccc(F)cc2)n1 |  |  | 42 |  | 237 | 81.6 | 14.2 |  |  |  |  | inhibition at 10 µM (hERG (KCNH2) [16]): 6%
4 | Nc1nccc(-c2c(-c3ccc(F)cc3)ncn2C2CCCCC2)n1 | > 50 | > 50 | > 50 | 39.2 |  |  |  |  |  |  |  | inhibition [17]: > 50%; inhibition [18]: > 50%; inhibition (Homo sapiens): > 50%; fCmax (Plasma [19]): 0.752 µM; fCmax (Brain [20]): 0.241 µM
5 | CNCc1cc(-c2cn(C)nc2-c2ccc(F)cc2)ccn1 |  |  |  | 3040 | 63.8 | 67.2 | 12.9 |  | 9.66 | 7.53 |  | 
6 | Cn1cc(-c2ccnc3c2OCCNC3)c(-c2ccc(F)cc2)n1 |  |  |  | 654 | 39 | 27 |  | > 79600 | 8.82 | 2.97 | 25700 | selectivity ratio (hERG (KCNH2) [21]): 3; Kp uu [22]: 0.33; Time (Mus musculus): 175 min
